# Laboratory results as given in the EternaBench riboswitch data.
# System: MS2 coat protein
# Experiment: apparent Kd, MS2 coat protein; higher = weaker binding; RNA-MaP array
# How it was run: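 The designed RNAs, transcribed from sequenced DNA templates on an Illumina sequencing chip, were incubated with fluorescently labeled MS2 coat protein at room temperature. Protein ranged from 1.5 nM to 3 μM, with 0.8–1.5 h incubation at the lowest and 10–20 min at the highest concentrations, in Tris-HCl pH 7.5 buffer with KCl, MgCl2, BSA, DTT, tRNA and Tween20, with or without input ligand. The median of per-cluster binding-curve fits gives the apparent Kd, and designs measured on fewer than 10 clusters were excluded.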
# [1] = designed as: OFF switch for flavin mononucleotide, no ligand
# [2] = ligand present: flavin mononucleotide, designed as: OFF switch for flavin mononucleotide
# [3] = designed as: ON switch for theophylline, no ligand
# [4] = ligand present: theophylline, designed as: ON switch for theophylline
# [5] = designed as: ON switch for flavin mononucleotide, no ligand
# [6] = ligand present: flavin mononucleotide, designed as: ON switch for flavin mononucleotide
# [7] = designed as: OFF switch for tryptophan, no ligand
# [8] = ligand present: tryptophan, designed as: OFF switch for tryptophan
# [9] = designed as: OFF switch for theophylline, no ligand
# [10] = ligand present: theophylline, designed as: OFF switch for theophylline
sequence,measurement,setting,value
UACAUGAGGAUCACCCAUGUCAAUUGUAGAUCGCUCAACGGCAGAAGGCGCAACCCGAUCGGGAGCGAGGAUAUGCCUCGUUAA,apparent Kd,[1],26.5 nM
same,apparent Kd,[2],27.1 nM
UCAGCACAUGAGGAUCACCCAUGUCGUGAUACCAGCCUGUGCGAAGGCCCUUGGCAGCACAGUCCCGAUUUGCUUAUAUGCACUU,apparent Kd,[3],35.7 nM
same,apparent Kd,[4],36.9 nM
CUUACACAUGAGGAUCACCCAUGUCAUGAUACCAGCCAAUACACUGGCCCUUGGCAGCAUCUCAGCCUCAGCUACAUUGACUGAC,apparent Kd,[3],19.9 nM
same,apparent Kd,[4],27.1 nM
GCUCUAAGGGAGAAGGUCAUGUCGCAUCUUAGCGUUCACAUGAGGAUCACCCAUGUUAACUGUGUGAAGGAUAUCCUAGGCUGU,apparent Kd,[5],358 nM
same,apparent Kd,[6],125 nM
CAACGGUUAGAGAAGGCAUAGUAAAGAAUUCAAUGAGGAUAUCUAAAGAAAUGUAUAGGUCUUUUACAUGAGGAUCACCCAUGU,apparent Kd,[1],17.6 nM
same,apparent Kd,[2],9.47 nM
CUUGUGCUGACGGCCGCCACUUUAUGGGAGUCCUGUUCUGAUUGAUACAUGAGGAUCACCCAUGUAAGGACCGGGUCGUACCAUA,apparent Kd,[7],18 nM
same,apparent Kd,[8],22.3 nM
CGUCCACAUGAGGAUCACCCAUGUACACGCGAUCAAGGAUAUCGCGAUAACACAAUAGUGCGAGAAGGUGAUGUAC,apparent Kd,[5],148 nM
same,apparent Kd,[6],79.6 nM
AGCCGUUGGGAUAGACAUGAGGAUCACCCAUGUAAAAGCGAAGAGGAUAUCAGAAUUAAGACAACAGAGAAGGCAUAAAUACAA,apparent Kd,[5],38.1 nM
same,apparent Kd,[6],28.3 nM
CAUCCACCUGAAGCCUCCCAAUUCCUCGAUACCAGAGGAUUAAGACUCCCUUGGCAGCGAGCUACAUGAGGAUCACCCAUGUGCC,apparent Kd,[9],19.1 nM
same,apparent Kd,[10],23.9 nM
AUAUUCGUUCAGGAUAUGUUAAGCUCACGCCUAACAGAAGGGAAUACAUGAGGAUCACCCAUGUGGUGAUGGGA,apparent Kd,[1],498 nM
same,apparent Kd,[2],426 nM
GAUACAUGAGGAUCACCCAUGUGGGAAAUUCAUCUCAUUAAGAAGGAUAUGCAUCUAAAACUGGAGCAGAAGGUCUGUAUCCCG,apparent Kd,[1],87 nM
same,apparent Kd,[2],55.9 nM
CUCAAGUAAGGAUAUAUUCACGCUCGUAAUUAGUGUCGCGCAUAGAAGGUACAUGAGGAUCACCCAUGUCAUGU,apparent Kd,[2],18.4 nM
UAUCUAACGAAGGAUACCAGUACAUGAGAGUACAUGAGGAUCACCCAUGUUAGAUACGGGUACCCUUGGCAGCCUCACCUACACC,apparent Kd,[3],56.8 nM
same,apparent Kd,[4],63.3 nM
UAAGUGCUCACAUGAGGAUCACCCAUGUAUUUACUUAUGAGGAGAAGGAUCAAGGAGCAGCGGUGAUAGGAUAUCCUAAUAGAA,apparent Kd,[5],33 nM
same,apparent Kd,[6],23.6 nM
CGUAUAGCAGGAUAUUGCAGCCGGCACAUGAGGAUCACCCAUGUCGAUGGUCCGCCAUAGCAAGAAGGGCUAGUAG,apparent Kd,[1],85.7 nM
same,apparent Kd,[2],57.1 nM
AAUGGAGUCGAGAAGGCAGCGACCCACUAAACCUGAGGAUAUCGUCUCCGAAAAUGGGUGGGUGUACAUGAGGAUCACCCAUGU,apparent Kd,[1],95.2 nM
same,apparent Kd,[2],122 nM
ACAUGAGGAUCACCCAUGUUUUAUUCGAACUGGAAAUGACGUCAGGAUAUCACAAAUAGCAGCAAUGAGAAGGGACUAUAUAUG,apparent Kd,[5],11.6 nM
same,apparent Kd,[6],8.79 nM
UAUAGUUAAAAGGAUAUCGAAAACAAGCGUAAACGAGAAGGUUUAACAUGAGGAUCACCCAUGUAAGGAGAUGG,apparent Kd,[1],58.4 nM
same,apparent Kd,[2],139 nM
AUCGCGACCCAGAAGGGAAGUCGGUGAAGCGGUUCAGGAUAUGGGCAGAGGACAUGAGGAUCACCCAUGUGCAUGUAUUCGGCA,apparent Kd,[5],17.2 nM
same,apparent Kd,[6],13.7 nM
CAUCCAACACAAGGAUAUUGGACGUUUUUCAGCGCACAUGAGGAUCACCCAUGUACAAGGGAGUACAAGAAGGUGUUUUGGAUC,apparent Kd,[5],27.1 nM
same,apparent Kd,[6],9.49 nM
UUUAACAAGAACGUCCUGAGUGACAAGCUACGAGGACCGGUACGGCCGCCACUCGUACCAAAACAUGAGGAUCACCCAUGUUAAA,apparent Kd,[7],17.4 nM
same,apparent Kd,[8],17.8 nM
UCUAUUAACUAAGGAUAUAGAACAGGCCGGAUUUUGUUGCGUCUGACAUGAGGAUCACCCAUGUUCUAGAAGGUAGACUGCUGC,apparent Kd,[1],13.3 nM
same,apparent Kd,[2],11.7 nM
UUACGGCAAGGAUAUACAUGAGGAUCACCCAUGUACUCUUUAUAAAUUAGUCAGCAUGGUAGAAGGUGCCGCUA,apparent Kd,[1],9.04 nM
same,apparent Kd,[2],11 nM
UAAUUCACUAUUCACGGUCCGAUGUUCGAUACCAGAUCAUUUCGAAUCCCUUGGCAGCGAUUAACAUGAGGAUCACCCAUGUAAC,apparent Kd,[9],32.2 nM
same,apparent Kd,[10],83.9 nM
GAAUUUCGGAAGAAGGGACUCGAUCAGUUCAGGUCAGGAUAUUCACAUGAGGAUCACCCAUGUCCAUCAGCAUGACGUUUCCAC,apparent Kd,[1],10.9 nM
same,apparent Kd,[2],14.7 nM
AUAACGACUUCAGGAUAUCUAAUAUGGCCUAUAUGCUGAAAACAUGAGGAUCACCCAUGUCAAGGAGAGAAGGGAAGACAAACA,apparent Kd,[1],13.3 nM
same,apparent Kd,[2],10.2 nM
UCCUCGCACGAGAAGGCAAGCCGAGAAACACCUUGAGGAUAUCGUCGACAGACCACCGGGACAUGAGGAUCACCCAUGUGGGCC,apparent Kd,[1],75.2 nM
same,apparent Kd,[2],49 nM
